According to article PMC3090455 (Analytical biochemistry, 2011):
In brackets after ≈: the same amount, converted by molar mass.

Key:
human mEH [1] = target: T1, human mEH (Homo sapiens, UniProt P07099); assay: Kinetic constants determination, human mEH; format: biochemical; settings: lower than for cSO
T1 sequence (P07099 1-455): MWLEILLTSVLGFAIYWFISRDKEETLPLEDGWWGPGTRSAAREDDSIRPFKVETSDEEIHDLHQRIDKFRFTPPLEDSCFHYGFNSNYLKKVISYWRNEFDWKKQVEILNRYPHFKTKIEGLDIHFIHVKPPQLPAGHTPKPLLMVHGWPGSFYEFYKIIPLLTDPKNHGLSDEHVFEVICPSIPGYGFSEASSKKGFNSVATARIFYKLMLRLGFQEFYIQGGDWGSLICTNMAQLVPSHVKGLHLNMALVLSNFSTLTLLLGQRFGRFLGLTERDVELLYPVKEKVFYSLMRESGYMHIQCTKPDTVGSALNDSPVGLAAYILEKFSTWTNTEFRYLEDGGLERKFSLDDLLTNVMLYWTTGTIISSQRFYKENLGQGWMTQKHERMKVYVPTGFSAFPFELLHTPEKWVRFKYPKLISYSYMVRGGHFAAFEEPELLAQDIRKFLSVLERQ

human mEH [2] = target: T1, human mEH; assay: Specific activity of human mEH for absorbent/fluorescent substrates; format: biochemical; settings: [S] 50 μM, pH 9.0, 37°C, fluorescent substrates
Summary of the method: (§1)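 Partially purified recombinant enzyme (0.5–80 μg/mL final) in 100 mM Tris/HCl pH 9.0 with 0.1 mg/mL BSA, preincubated 5 min at 37°C. Substrate added at 50 μM final from 5 mM DMSO stock; buffer-only wells gave background. Read kinetically for 5 min: 4-nitrophenol at 450 nm, or fluorescence (coumarin ex 355/em 450; naphthaldehyde ex 330/em 465). Signals converted via standard curves (0.005–0.5 μM); 8 replicates.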

human mEH [3] = target: T1, human mEH; assay: High throughput screening end-point assay with 11, human mEH; format: biochemical; settings: average, n = 4 for each enzyme, 30 min end-point
Summary of the method: (§2)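 End-point screen of a pesticide library at 10 μM final. Recombinant partially purified enzyme (human 1.6, rat 0.5 μg/mL final) in 100 mM Tris/HCl pH 8.5 with 0.1 mg/mL BSA, preincubated with compounds 5 min at 30°C. Substrate added to 25 μM, then 30 min at room temperature in the dark before fluorescence reading (ex 330/em 465 nm). Buffer-only background and full-activity control wells; duplicate averages.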

rat mEH [4] = target: T2, rat mEH (Rattus norvegicus, UniProt P07687); assay: Kinetic constants determination, rat mEH; format: biochemical; settings: greater
T2 sequence (P07687 1-455): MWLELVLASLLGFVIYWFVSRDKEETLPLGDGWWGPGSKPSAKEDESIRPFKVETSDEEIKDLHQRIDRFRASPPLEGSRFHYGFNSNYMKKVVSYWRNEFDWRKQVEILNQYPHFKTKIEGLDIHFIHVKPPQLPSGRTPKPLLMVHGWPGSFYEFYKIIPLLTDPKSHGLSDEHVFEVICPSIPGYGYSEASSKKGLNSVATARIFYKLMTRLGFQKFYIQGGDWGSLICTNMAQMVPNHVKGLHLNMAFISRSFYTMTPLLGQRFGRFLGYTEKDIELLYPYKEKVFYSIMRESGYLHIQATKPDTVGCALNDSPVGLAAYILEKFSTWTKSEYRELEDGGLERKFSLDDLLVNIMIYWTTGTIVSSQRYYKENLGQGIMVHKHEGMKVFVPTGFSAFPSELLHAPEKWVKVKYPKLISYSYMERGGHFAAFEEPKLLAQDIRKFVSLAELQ

Substrate solubility = format: physicochemical; settings: assay buffer, pH 9
rat mEH [5] = target: T2, rat mEH; assay: High throughput screening end-point assay with 11, rat mEH; format: biochemical; settings: average, n = 4 for each enzyme, 30 min end-point
Summary of the method: as §2

rat mEH [6] = target: T2, rat mEH; assay: Specific activity of rat mEH for absorbent/fluorescent substrates; format: biochemical; settings: [S] 50 μM, pH 9.0, 37°C, fluorescent substrates
Summary of the method: as §1

Background = format: physicochemical
Summary of the method: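 Enzyme-free control wells held Tris/HCl (100 mM, pH 9.0, 0.1 mg/mL BSA), preincubated 5 min at 37°C. Substrate was added from a 5 mM DMSO stock working solution to 50 μM final, and product was read kinetically for 5 min. Read-out was 4-nitrophenol absorbance at […] fluorescence (ex 355/em 450 or ex 330/em 465 nm). Signals were converted to molar amounts via 0.005–0.5 μM standard curves; 8 replicates.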

human mEH [7] = target: T1, human mEH; assay: Assay conditions optimization with substrate 11, human mEH; format: biochemical
Summary of the method: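 Recombinant human mEH from baculovirus, partially purified. Enzyme titrated at 0–10 μg/mL final against 25 μM fluorogenic glycidyl carbonate substrate, in 0.1 M Tris/HCl pH 9.0 with 0.1 mg/mL BSA at 37°C, followed over 30 min. Then 1.6 μg/mL enzyme with substrate compared across six buffers (three pH values) at 30 and 37°C over 10 min, against enzyme-free background. 6-Methoxy-2-naphthaldehyde read at ex 330/em 465 nm.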

[8] = HmEH 1.6 μg/mL, 25 μM 11, Tris/HCl pH 9.0, 37°C

COc1ccc2cc(C(C#N)OC(=O)OCC3CO3)ccc2c1 (centres unmarked) [compound 11, Cyano(6-methoxynaphthalen-2-yl)methyl (oxiran-2-ylmethyl) Carbonate]
KM relative to cSO, human mEH (human mEH [1]): ~40 fold
Human mEH S/B (human mEH [2]): 4
Human mEH Spec. act. (human mEH [2]): 25 ± 2 nmol/min/mg
Human mEH Z' (human mEH [2]): 0.66
S/N of HTS assay (human mEH [3]): > 30
Z' of HTS assay (human mEH [3]): 0.69 ± 0.03
VM/KM relative to cSO and 9, rat mEH (rat mEH [4]): 10 fold
solubility (Substrate solubility): ~50 µM (≈ 15.7 µg/mL)
S/N of HTS assay (rat mEH [5]): > 30
Z' of HTS assay (rat mEH [5]): 0.69 ± 0.03
Rat mEH S/B (rat mEH [6]): 5
Rat mEH S/N (rat mEH [6]): 48
Rat mEH Spec. act. (rat mEH [6]): 68 ± 4 nmol/min/mg
Rat mEH Z' (rat mEH [6]): 0.73
reduction of background hydrolysis on reducing pH (Background; Tris/HCl, pH reduced from 9.0 to 8.5, 25 μM 11): ≈ 30%
background hydrolysis (Background; [S] 50 μM, Tris/HCl 100 mM pH 9.0, 0.1 mg/mL BSA, 37°C, fluorescent substrates): 0.018 ± 0.003 nmol/min
reduction of background hydrolysis on reducing temperature (Background; incubation temperature from 37 to 30 °C, 25 μM 11): at least 50%
signal to background ratio (S/B) (human mEH [7]; [8]): ≈ 3
signal to noise ratio (S/N) (human mEH [7]; [8]): ≈ 40
decrease of catalytic activity of human mEH on reducing temperature (human mEH [7]; incubation temperature from 37 to 30 °C, all buffers tested, 25 μM 11): ≈ 30%
